The values below come from ChEMBL document CHEMBL1123533, “Anticonvulsant activity of piperidinol and (dialkylamino)alkanol esters” (J Med Chem, 1986).

Experiment [1] is described as follows: Inhibition of [3H]BTX binding to guinea pig voltage-dependent sodium channel.
Experiment [2] relates to Mus musculus. The experiment is described as follows: Antiepileptic (anticonvulsant) activity in mice through maximal electroshock seizure (MES) assay; No anticonvulsant activity at 300 mg/kg. It is filed as functional, organism-based. On the set-up: dose 300 mg/kg. The method in brief: (§1)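 Mice dosed at 30, 100 and 300 mg/kg and tested 30 min after administration. Seizures were evoked by 60-cycle AC, 50 mA, delivered for 0.2 s through corneal electrodes, with saline instilled in the eye first. Protection means abolition of the hind limb tonic extension. MES ED50 was quantified on select compounds.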

For experiment [3], the target named is T1, GABA-A receptor; anion channel (Homo sapiens) (UniProt P14867+P47870+P18507+P28472+P48169+Q99928+Q9UN88+P34903+O00591+O14764+Q8N1C3+P18505+P78334+P47869+P31644+Q16445). The experiment in a line: Binding of [3H]- muscimol radioligand against GABA receptor/chloride channel complex at 100 uM. It is filed as protein-complex assay. The method in brief: (§2)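 Rat brain membranes, about 1000 μg protein, in 50 mM Tris-citrate pH 7.1 with 5 nM [3H]muscimol. Incubated 30 min at 0 °C, test compound at 100 μM. Nonspecific binding was defined with 100 μM GABA. Bound ligand was separated by rapid filtration with one buffer wash, and filter radioactivity was counted.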

Experiment [4] has as its target T1, GABA-A receptor; anion channel (Homo sapiens). The experiment is described as follows: Inhibition of [3H]TBPS binding to GABA-A receptor at 100 uM. It is filed as protein-complex assay. The method in brief: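 Rat cerebral cortical membranes, about 1000 μg protein, in 50 mM Tris-citrate pH 7.5 containing 200 mM NaCl with 2 nM [35S]TBPS. Incubated 90 min at 23 °C, test compound at 100 μM. Picrotoxin 10 μM defined nonspecific binding. Ended by rapid filtration with one buffer wash, and filter radioactivity was counted.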

Experiment [5] is described as follows: Inhibition of [3H]BTX binding to guinea pig voltage-dependent sodium channel. This is another data set of the same source.
Experiment [6] addresses T1, GABA-A receptor; anion channel (Homo sapiens). The experiment is described as follows: Binding of [3H]- Diazepam radioligand against GABA receptor/chloride channel complex at 100 uM. It is filed as protein-complex assay. The method in brief: (§3)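 Rat cerebral cortical membranes, about 1000 μg protein, in 50 mM Tris pH 7.4. Incubated with 5 nM [3H]diazepam for 30 min at 0 °C, test compound at 100 μM. Nonspecific binding was defined with 10 μM clonazepam. Ended by rapid filtration with one buffer wash, and retained radioactivity was counted.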

Experiment [7] is filed under the species Mus musculus. The experiment is described as follows: Antiepileptic (anticonvulsant) activity in mice through maximal electroshock seizure (MES) assay. In kind it is functional, organism-based. The essentials:
as §1
A general note: The maximal electroshock test induces tonic seizures with an electrical stimulus.

For experiment [8], the target named is T1, GABA-A receptor; anion channel (Homo sapiens). The experiment in a line: Binding of [3H]- TBPS radioligand against Gamma-aminobutyric acid receptor at 100 uM. It is filed as protein-complex assay.
A short description of experiment [9]: Inhibition of [3H]BTX binding to guinea pig voltage-dependent sodium channel. The source holds these as a separate data set.
Experiment [10] deals with Gamma-aminobutyric acid receptor subunit gamma-1 (Rattus norvegicus) (UniProt P23574). The experiment in a line: Inhibition of [3H]- Diazepam binding to Gamma-aminobutyric acid (GABA-A) receptor at 100 uM. The method in brief: as §3
Experiment [11] has as its target T1, GABA-A receptor; anion channel (Homo sapiens). The experiment is described as follows: Inhibition of [3H]muscimol binding to GABA-A receptor at 100 uM. In kind it is protein-complex assay. The method in brief:
as §2

Experiment [12] relates to Mus musculus. The experiment in a line: Antiepileptic (anticonvulsant) activity in mice through maximal electroshock seizure (MES) assay. No activity at 300 mg/kg. In kind it is functional, organism-based. On the set-up: dose 300 mg/kg. The essentials: as §1

Sequence of Gamma-aminobutyric acid receptor subunit gamma-1 (Rattus norvegicus) (P23574 whole entry): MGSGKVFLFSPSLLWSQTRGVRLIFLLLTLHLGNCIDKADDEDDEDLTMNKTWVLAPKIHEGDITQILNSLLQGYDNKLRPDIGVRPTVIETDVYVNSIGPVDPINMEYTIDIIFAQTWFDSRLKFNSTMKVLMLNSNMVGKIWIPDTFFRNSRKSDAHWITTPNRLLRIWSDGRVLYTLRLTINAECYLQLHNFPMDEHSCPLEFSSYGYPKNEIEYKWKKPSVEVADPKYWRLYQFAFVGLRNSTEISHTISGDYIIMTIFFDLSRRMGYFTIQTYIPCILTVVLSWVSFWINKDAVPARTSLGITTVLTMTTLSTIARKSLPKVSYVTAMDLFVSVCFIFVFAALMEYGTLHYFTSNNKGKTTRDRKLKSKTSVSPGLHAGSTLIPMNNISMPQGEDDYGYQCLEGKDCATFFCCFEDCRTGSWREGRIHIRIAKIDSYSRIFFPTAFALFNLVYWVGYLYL

As usually defined, the IC50 is the point on the concentration scale where inhibition reaches its midpoint. `COc1ccc(C(=O)OC2CCN(C)CC2)cc1OC`: the IC50 in experiment [1] was > 10 µM. Further, the EC50 entry in the experiment on Mus musculus [2] is on record as “Not Active”.
As a reminder, the inhibition is the drop in the measured response relative to a control, in per cent. Higher therefore signals strong suppression. Take `CCN(CC)CCCOC(=O)c1ccccc1-c1ccccc1`: the inhibition in [3] turned out to be 59%; in experiment [4] it was 47%; in experiment [6] it was 51%. Further, the concentration for half-maximal inhibition (IC50) in experiment [5] came to 4.6 µM. The same compound gave an EC50 in the experiment listed under Mus musculus [7] of 7.8 mg/kg.
As for `CN1CCC(OC(=O)c2ccccc2CCc2ccccc2)CC1`, the inhibition in [3] came out at 27%; in [6], 50%. The same compound displayed an IC50 in experiment [1] of 5.4 µM. In the experiment filed under Mus musculus [7], this compound had an EC50 of 25 mg/kg.
For `CN1CCC(OC(=O)c2ccc(Cl)cc2)CC1`, the 50% inhibitory concentration (IC50) in [1] was > 10 µM. Also, the EC50 entry in the experiment on Mus musculus [2] is recorded as “Not Active”.
Turning to `CCC1(c2ccccc2)C(=O)NC(=O)NC1=O` [PHENOBARBITAL], in the experiment listed under Mus musculus [7], the EC50 amounted to 22 mg/kg.
Take `CN1CCC(OC(=O)c2ccc3ccccc3c2)CC1`: the IC50 in experiment [1] was > 10 µM. Further, in the experiment listed under Mus musculus [7], the EC50 was < 100 mg/kg.
`CCN(CC)CC(C)OC(=O)c1ccccc1-c1ccccc1` (configuration not stated) gave a 50% inhibitory concentration (IC50) in experiment [1] of 6.8 µM. Moreover, the EC50 in the experiment listed under Mus musculus [7] is < 30 mg/kg.
Compound `O=C1NC(=O)C(c2ccccc2)(c2ccccc2)N1` [PHENYTOIN] registered an EC50 in the experiment listed under Mus musculus [7] of 9.5 mg/kg.
Regarding `CN1CCC(C)(OC(=O)c2ccccc2CCc2ccccc2)CC1`, the inhibition is 40% in [3] and 42% in experiment [6]. The Stimulation in experiment [8] was found to be 50%. The same compound had an IC50 in [1] of 3.2 µM. In the experiment filed under Mus musculus [7], this compound showed an EC50 of 28 mg/kg.
For `COc1cccc(C(=O)OC2CCN(C)CC2)c1`, the EC50 in the experiment filed under Mus musculus [7] was < 100 mg/kg.
`CCC(=O)OC1CCN(C)CC1` registered an inhibition in experiment [3] of 10%. Besides, the Stimulation in experiment [8] is 9%; in experiment [10] it was -14%. Besides, the IC50 in experiment [9] was > 10 µM. The EC50 entry in the experiment on Mus musculus [2] is listed as “Not Active”.
For `CCN(CC)CCOC(=O)c1ccccc1CCc1ccccc1`, the IC50 in experiment [1] is 3.9 µM. Besides, in the experiment listed under Mus musculus [7], the EC50 is < 300 mg/kg.
In the case of `Cc1cc(C)c(C(=O)OC2CCN(C)CC2)cc1C`, the Stimulation in experiment [8] came to 3%. Moreover, the inhibition in experiment [6] worked out at 37%; in experiment [11] it was 57%. Also, in the experiment with Mus musculus [12], the EC50 came out at 46 mg/kg. The IC50 in experiment [1] is > 10 µM.
As to `Cc1ccc(C(=O)OC2CCN(C)CC2)cc1`, the IC50 in experiment [1] stood at 10 µM. For the same compound, in the experiment with Mus musculus [2], the EC50 result was “Not Active”.
Turning to `CN1CCC(C)(OC(=O)c2ccccc2-c2ccccc2)CC1`, the concentration for half-maximal inhibition (IC50) in [1] came to 3.8 µM. For the same compound, the EC50 entry in the experiment on Mus musculus [2] is “Not Active”.
Regarding `CN1CCC(OC(=O)c2ccccc2COc2ccccc2)CC1`, the inhibition in experiment [3] came out at 35%; in [6] it was 37%. Moreover, in experiment [8], the Stimulation came out at 37%. In experiment [1], the concentration for half-maximal inhibition (IC50) is > 10 µM. This compound also yielded an EC50 in the experiment filed under Mus musculus [7] of 26 mg/kg.
`COc1ccccc1C(=O)OC1CCN(C)CC1`: in experiment [1], the 50% inhibitory concentration (IC50) was > 10 µM. For the same compound, in the experiment on Mus musculus [2], the EC50 entry was “Not Active”.
Take `CCN(CC)CCOC(=O)c1ccccc1-c1ccccc1`: the results for the inhibition in [3], in experiment [4] and in [6] were 31%, 4% and 26%, respectively. Besides, the IC50 in experiment [1] came to 7.5 µM. For the same compound, in the experiment listed under Mus musculus [7], the EC50 stood at 10 mg/kg.
Compound `CN1CCC(OC(=O)c2ccccc2Cc2ccccc2)CC1` registered an IC50 in experiment [1] of 3.4 µM. Moreover, the EC50 in the experiment listed under Mus musculus [7] was < 30 mg/kg.
Take `Cc1[nH]c(C)c(C(=O)OC2CCN(C)CC2)c1C`: the IC50 in experiment [1] is > 10 µM. Further, the EC50 result in the experiment with Mus musculus [2] is recorded as “Not Active”.
With `CN1CCC(OC(=O)c2cccc(O)c2)CC1`, the IC50 in experiment [1] is > 10 µM. For the same compound, the EC50 result with Mus musculus [2] is “Not Active”.
Turning to `CN1CCC(OC(=O)c2ccccc2Br)CC1`, in experiment [1], the IC50 was > 10 µM. Further, the EC50 result in the experiment with Mus musculus [2] is “Not Active”.
For `COc1ccc(CCC(=O)OC2CCN(C)CC2)cc1OC` the same measures were > 10 µM and “Not Active”.
Take `CN1CCC(OC(=O)c2ccccc2Oc2ccccc2)CC1`: the concentration for half-maximal inhibition (IC50) in experiment [1] was determined as 3.6 µM. In the experiment with Mus musculus [2], the EC50 entry is on record as “Not Active”.
For `CN1C(=O)CC(C)(c2ccccc2)C1=O` (configuration not stated) [METHSUXIMIDE], in the experiment filed under Mus musculus [7], the EC50 came to 76 mg/kg.
Regarding `CN1CCC(OC(=O)c2ccccc2C(=O)c2ccccc2)CC1`, the inhibition in experiment [3] turned out to be 21%; in [6] it was 46%. The Stimulation in experiment [8] was found to be 1%. In addition, in experiment [9], the IC50 is > 10 µM. In addition, the EC50 result in the experiment on Mus musculus [2] is listed as “Not Active”.
`CN1CCC(OC(=O)c2ccccc2-c2ccccc2)CC1`: the IC50 in experiment [1] was 10 µM. For the same compound, the EC50 in the experiment filed under Mus musculus [7] came out at 12 mg/kg.
For `CCN(CC)CCCOC(=O)c1ccccc1CCc1ccccc1` the same measures were 6 µM and < 30 mg/kg.
With `CN1CCC(OC(=O)c2ccc(-c3ccccc3)cc2)CC1`, the half-inhibitory concentration (IC50) in experiment [1] worked out at 10 µM. Also, the EC50 in the experiment filed under Mus musculus [7] is < 100 mg/kg.
